The values that follow come from ChEMBL document CHEMBL2321876.

Assay [1] concerns Acinetobacter baumannii. Description: Antibacterial activity against Acinetobacter baumannii ATCC 19606 using iron-replete M9 minimal media after 15 hrs by broth microdilution assay. It is filed as functional, organism-based. Conditions: ATCC 19606 = CIP 70.34 = JCM 6841. The gist of the method:
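ATCC 19606 grown overnight at 30 °C on LB agar, washed twice in dipyridyl-containing M9/casamino acids medium, then diluted to A600 0.0003 in M9 minimal medium with 0.2% casamino acids plus 200 μM FeCl3. Inhibitors from DMSO at 100 μM final, in triplicate. Controls were tetracycline (100 ng/mL) and 1% DMSO. Incubated at 30 °C, A600 measured at 15 h.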

Assay [2] concerns Acinetobacter baumannii. The assay is described as follows: Antibacterial activity against Acinetobacter baumannii ATCC 19606 using iron-deficient M9 minimal media after 15 hrs by broth microdilution assay. The class given is functional, organism-based. Conditions: ATCC 19606 = CIP 70.34 = JCM 6841. The gist of the method: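 ATCC 19606 grown overnight at 30 °C on LB agar, washed twice and resuspended in M9 minimal medium with 0.2% casamino acids and 200 μM dipyridyl. Inoculated at A600 0.0003 in this medium plus 1 μM FeCl3. Inhibitors from DMSO at 100 μM final, in triplicate. Tetracycline (100 ng/mL) and 1% DMSO as controls. Incubated at 30 °C; A600 read at 15 h.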

Assay [3] is described as follows: Displacement of Fl-Sal-AMS from Acinetobacter baumanni BasE expressed in Escherichia coli after 30 mins by fluorescence polarization assay. More on the design: species or system Acinetobacter baumannii. (In general: In fluorescence polarisation assays a small probe gives low polarisation when free and higher when bound to something large.)

Active and inactive are the calls of the source. How the calls were made is not given here.

Take `O=C(O)c1cc(-c2ccc(C(F)(F)F)cc2)nc2c1cnn2Cc1ccncc1`: the result in the assay with Acinetobacter baumannii [1] and in the assay on Acinetobacter baumannii [2] was inactive.
Turning to `CS(=O)(=O)c1ccc(-c2cc(C(=O)O)c3cnn(Cc4ccncc4)c3n2)cc1`, the outcome with Acinetobacter baumannii [1] and in the assay on Acinetobacter baumannii [2] was inactive.
Consider `CSc1ccc(-c2cc(C(=O)O)c3cnn(Cc4ccncc4)c3n2)cc1`, for which the result with Acinetobacter baumannii [1] and in the assay on Acinetobacter baumannii [2] was inactive.
What is called Kd is a measure of binding affinity in units of concentration. Take `O=C(O)c1cc(-c2ccccc2)nc2c1cnn2Cc1ccccc1`: the result in the assay with Acinetobacter baumannii [1] and with Acinetobacter baumannii [2] was inactive. Besides, in assay [3] (read-out: Kd), the Kd is greater than 100 µM.
Take `CCCCCCCCCCCCCCCCOc1ccc(-c2cc(C(=O)O)c3cnn(Cc4ccncc4)c3n2)cc1`: the outcome in the assay on Acinetobacter baumannii [1] and in the assay on Acinetobacter baumannii [2] was inactive. Besides, in assay [3], the Kd entry was “ND(Insoluble)”.
With `O=C(O)c1cc(-c2ccccc2)nc2c1cnn2Cc1ccco1`, the result with Acinetobacter baumannii [1] and with Acinetobacter baumannii [2] was inactive. Moreover, the Kd in assay [3] (read-out: Kd) was greater than 100 µM.
On to `O=C(O)c1cc(-c2ccc(Cl)nc2)nc2c1cnn2Cc1ccncc1`, for which the result in the assay with Acinetobacter baumannii [1] and in the assay with Acinetobacter baumannii [2] was inactive.
For `O=C(O)c1cc(=O)[nH]c2c1cnn2Cc1ccncc1`, the result with Acinetobacter baumannii [1] and with Acinetobacter baumannii [2] was inactive. The Kd in assay [3] (read-out: Kd) is greater than 100 µM.
For the molecule `CCn1ncc2c(C(=O)O)cc(-c3ccccc3)nc21`, the outcome in the assay with Acinetobacter baumannii [1] and in the assay on Acinetobacter baumannii [2] was inactive. The Kd in assay [3] (read-out: Kd) is greater than 500 µM.
On to `O=C(O)c1ccc(-c2cc(C(=O)O)c3cnn(Cc4ccncc4)c3n2)cc1O`, for which the result with Acinetobacter baumannii [1] and in the assay on Acinetobacter baumannii [2] was inactive.
Take `CC(C)n1ncc2c(C(=O)O)cc(-c3ccccc3)nc21`: the outcome in the assay on Acinetobacter baumannii [1] and with Acinetobacter baumannii [2] was inactive. Also, in assay [3] (read-out: Kd), the Kd was greater than 500 µM.
As to `N#Cc1ccc(-c2cc(C(=O)O)c3cnn(Cc4ccncc4)c3n2)cc1`, the result in the assay with Acinetobacter baumannii [1] and with Acinetobacter baumannii [2] was inactive.
Take `O=C(O)c1cc(-c2ccc(-c3ccc(Cl)nc3)nc2)nc2c1cnn2Cc1ccncc1`: the outcome in the assay with Acinetobacter baumannii [1] and in the assay with Acinetobacter baumannii [2] was inactive.
In the case of `CC(=O)c1ccc(-c2cc(C(=O)O)c3cnn(Cc4ccncc4)c3n2)s1`, the result with Acinetobacter baumannii [1] and with Acinetobacter baumannii [2] was inactive.
On to `O=C(O)c1cc(-c2ccccc2)nc2c1cnn2Cc1cccnc1`, for which the outcome with Acinetobacter baumannii [1] and in the assay on Acinetobacter baumannii [2] was inactive. For the same molecule, the Kd in assay [3] (read-out: Kd) was greater than 100 µM.
Take `CC(=O)c1ccc(-c2cc(C(=O)O)c3cnn(Cc4ccncc4)c3n2)cc1`: the result in the assay with Acinetobacter baumannii [1] and in the assay on Acinetobacter baumannii [2] was inactive.
As for `O=C(O)c1cc(-c2ccc(Br)cc2)nc2c1cnn2Cc1ccncc1`, the result in the assay with Acinetobacter baumannii [1] and in the assay with Acinetobacter baumannii [2] was inactive.
Turning to `O=C(O)c1cc(-c2ccc([N+](=O)[O-])cc2)nc2c1cnn2Cc1ccncc1`, the outcome with Acinetobacter baumannii [1] and in the assay on Acinetobacter baumannii [2] was inactive.
Turning to `O=C(O)c1cc(-c2ccccc2)nc2[nH]ncc12`, the result in the assay with Acinetobacter baumannii [1] and in the assay with Acinetobacter baumannii [2] was inactive. Besides, in assay [3] (read-out: Kd), the Kd was greater than 100 µM.
As for `O=C(O)c1cc(-c2cc3ccccc3s2)nc2c1cnn2Cc1ccncc1`, the result with Acinetobacter baumannii [1] and with Acinetobacter baumannii [2] was inactive.
As for `COc1ccc(Cn2ncc3c(C(=O)O)cc(Nc4ccccc4)nc32)cc1`, the outcome with Acinetobacter baumannii [1] and with Acinetobacter baumannii [2] was inactive. Also, the Kd in assay [3] (read-out: Kd) is greater than 100 µM.
For the molecule `O=c1cc(-c2ccccc2)[nH]c2c1cnn2Cc1ccncc1`, the outcome in the assay with Acinetobacter baumannii [1] and in the assay on Acinetobacter baumannii [2] was inactive. In assay [3] (read-out: Kd), the Kd was greater than 100 µM.
On to `O=C(O)c1cc(-c2ccc(Cl)cc2)nc2c1cnn2Cc1ccncc1`, for which the result in the assay on Acinetobacter baumannii [1] and with Acinetobacter baumannii [2] was inactive.
